Data: ChEMBL document CHEMBL2434876, “Design, synthesis and biological evaluation of 2-substituted quinolines as potential antileishmanial agents” (Eur J Med Chem, 2013)
Active and inactive are the calls of the source. The rule behind the calls is not given here.

How the values were obtained:
[1] = Drug metabolism in hamster liver microsomes at 1 uM after 30 mins by LC-MS/MS analysis; assay type: ADME, Microsome; conditions: cricetinae, read-out: Drug metabolism
Summary of the method: (§1)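 Liver microsomes (1 mg/mL protein) in sodium phosphate buffer pH 7.4 with 5 mM NADPH, preincubated 10 min at 37°C. Test compound taken from a 200 µM acetonitrile:DMSO (96:4) stock. Samples analysed by LC/MS/MS as analyte/internal standard peak-area ratio. Percent metabolized at 30 min relative to 0 min; NADPH-free controls run in parallel.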

[2] = Drug metabolism in human liver microsomes at 1 uM after 30 mins by LC-MS/MS analysis; assay type: ADME, Microsome; conditions: read-out: Drug metabolism; summary of the method: as §1
[3] = Drug metabolism in mouse liver microsomes at 1 uM after 30 mins by LC-MS/MS analysis; assay type: ADME, Microsome; conditions: read-out: Drug metabolism; summary of the method: as §1
[4] = Selectivity index, ratio of CC50 for African green monkey Vero cells to IC50 for Leishmania donovani MHOM/IN/80/Dd8 amastigotes; assay type: functional
Summary of the method: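 Selectivity index is Vero CC50 divided by IC50 against intracellular L. donovani amastigotes in J774A.1 cells, each measured over 72 h.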

[5] = Cytotoxicity against African green monkey Vero cells after 72 hrs by MTT assay; assay type: cell-based; conditions: chlorocebus sabaeus
Summary of the method: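 Exponentially growing Vero cells (1 x 10^5/well) exposed 72 h at 37°C, 5% CO2, to 7-point threefold dilutions from 400 µM (DMSO stocks diluted in medium), with DMSO vehicle controls. MTT added for 2 h, formazan dissolved in DMSO, absorbance read at 544 nm. CC50 is the concentration halving viability versus medium-only cells; mean of two independent experiments.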

Leishmania donovani [6] = test: Antileishmanial activity against Leishmania donovani MHOM/IN/80/Dd8 amastigotes infected in mouse J774A1 cells assessed as parasite growth inhibition after 72 hrs by luciferase reporter gene assay; assay type: functional, organism-based; conditions: MHOM/IN/80/Dd8, J774.A1, 72 h
Summary of the method: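 J774A.1 macrophages (4 x 10^3/well) in RPMI-1640 with 10% FCS for 24 h, then infected with stationary-phase luciferase-expressing promastigotes (4 x 10^4/well). Non-internalized parasites washed off after 24 h. Compounds given as 7-point serial dilution from 100 µM for 72 h at 37°C. Steady-Glo luminescence read; IC50 from four-parameter Hill fit, mean of two independent experiments.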

Leishmania donovani [7] = test: Antileishmanial activity against Leishmania donovani MHOM/IN/80/Dd8 amastigotes infected in golden hamster assessed as parasite growth inhibition at 50 mg/kg, po bid for 5 days measured on day 7 by Giemsa staining assay; assay type: functional
Summary of the method: (§2)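 Inbred golden hamsters, 40-45 g, infected intracardially with 1 x 10^7 L. donovani amastigotes. Animals with +1 spleen biopsy grade (5-15 amastigotes/100 nuclei) were randomized, 5-6 per group. Dosing in distilled water/PBS began 48 h after biopsy and ran 5 consecutive days. Post-treatment spleen biopsy on day 7, Giemsa count; percent inhibition corrected for initial count and untreated-control increase.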

Leishmania donovani [8] = test: Antileishmanial activity against Leishmania donovani MHOM/IN/80/Dd8 amastigotes infected in golden hamster assessed as parasite growth inhibition at 30 mg/kg, po qd for 5 days measured on day 7 by Giemsa staining assay; assay type: functional; conditions: read-out: GI; summary of the method: as §2
[9] = Solubility of the compound; assay type: physicochemical
Leishmania donovani [10] = test: Antileishmanial activity against Leishmania donovani MHOM/IN/80/Dd8 amastigotes infected in golden hamster assessed as parasite growth inhibition at 50 mg/kg, ip qd for 5 days measured on day 7 by Giemsa staining assay; assay type: functional; summary of the method: as §2
[11] = Volume of distribution at steady state in Swiss Albino mouse at 10 mg/kg, iv by LC-MS/MS analysis; assay type: ADME, organism-based; set-up: dose 10 mg/kg, route intravenous; conditions: in vivo, read-out: Vdss
Summary of the method: (§3)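 Male Swiss Albino mice, 8-12 weeks, 30-40 g, fasted 4 h pre-dose and fed 4 h post-dose. Parallel groups: 10 mg/kg IV tail-vein bolus or 50 mg/kg oral gavage. Sparse sampling, 3 mice per time point, from 0.083 (IV only) to 24 h. K2EDTA plasma analysed by LC-MS/MS (calibration 1–1000 ng/mL). Non-compartmental parameters; bioavailability from dose-normalized AUC ratio versus IV.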

[12] = Plasma clearance in Swiss Albino mouse at 10 mg/kg, iv by LC-MS/MS analysis; assay type: ADME, organism-based; set-up: dose 10 mg/kg, route intravenous; summary of the method: as §3
[13] = Elimination half life in Swiss Albino mouse at 10 mg/kg, iv by LC-MS/MS analysis; assay type: ADME, organism-based; set-up: dose 10 mg/kg, route intravenous; conditions: in vivo, read-out: beta t1/2 (converted); summary of the method: as §3
[14] = AUC (infinity) in Swiss Albino mouse at 10 mg/kg, iv by LC-MS/MS analysis; assay type: ADME, organism-based; set-up: time infinity, dose 10 mg/kg, route intravenous; conditions: plasma; summary of the method: as §3
[15] = AUClast in Swiss Albino mouse at 10 mg/kg, iv by LC-MS/MS analysis; assay type: ADME, organism-based; set-up: time 0 - last, dose 10 mg/kg, route intravenous; conditions: plasma; summary of the method: as §3
[16] = AUClast in Swiss Albino mouse at 50 mg/kg, po by LC-MS/MS analysis; assay type: ADME, organism-based; set-up: time 0 - last, dose 50 mg/kg, route oral; conditions: plasma; summary of the method: as §3
[17] = Cmax in Swiss Albino mouse at 50 mg/kg, po by LC-MS/MS analysis; assay type: ADME, organism-based; set-up: dose 50 mg/kg, route oral; conditions: in vivo; summary of the method: as §3
[18] = Cmax in Swiss Albino mouse at 10 mg/kg, iv by LC-MS/MS analysis; assay type: ADME, organism-based; set-up: dose 10 mg/kg, route intravenous; conditions: in vivo; summary of the method: as §3
[19] = Tmax in Swiss Albino mouse at 50 mg/kg, po by LC-MS/MS analysis; assay type: ADME, organism-based; set-up: dose 50 mg/kg, route oral; conditions: in vivo; summary of the method: as §3
[20] = Tmax in Swiss Albino mouse at 10 mg/kg, iv by LC-MS/MS analysis; assay type: ADME, organism-based; set-up: dose 10 mg/kg, route intravenous; conditions: in vivo; summary of the method: as §3
[21] = Metabolic stability in whole blood (unknown origin); assay type: ADME, tissue-based
[22] = Metabolic stability in plasma (unknown origin); assay type: ADME, cell-free
Leishmania donovani [23] = test: Antileishmanial activity against Leishmania donovani MHOM/IN/80/Dd8 amastigotes infected in golden hamster assessed as parasite growth inhibition at 50 mg/kg, ip bid for 5 days measured on day 7 by Giemsa staining assay; assay type: functional; conditions: MHOM/IN/80/Dd8, ip, route intraperitoneal, read-out: GI; summary of the method: as §2
[24] = Oral bioavailability in Swiss Albino mouse at 50 mg/kg by LC-MS/MS analysis; assay type: ADME, organism-based; conditions: in vivo; summary of the method: as §3

SMILES	metabolised at 0.5 h, 1 µM [1] [%]	metabolised at 0.5 h, 1 µM [2] [%]	metabolised at 0.5 h, 1 µM [3] [%]	Ratio CC50/IC50 [4]	CC50 at 72 h [5] [µM]	IC50 (Leishmania donovani [6]) [µM]	also measured
OC/C=C/c1cc(N2CCCCC2)c2cc(Cl)c(F)cc2n1	100	39	81	7.86	22.3	2.84	
O=C(O)/C=C/c1ccc2ccccc2n1				>7.96	> 400	50.2	
CN(C)c1cc(/C=C/CO)nc2cc(F)c(Cl)cc12				1.8	41.6	23	
OC/C=C/c1cc(-c2cccc(F)c2)c2cc(Cl)c(F)cc2n1	59	25	40	12.08	21.6	1.79	
OC/C=C/c1ccc2cc(Cl)ccc2n1		87	100	33.59	28.9	0.86	
OC/C=C/c1cc(-c2ccc(F)cc2)c2cc(Cl)c(F)cc2n1	53	25	51		24.6	1.43	
OC/C=C/c1cc(N2CCOCC2)c2cc(Cl)c(F)cc2n1 [listing 1 of 2 here]							inhibition in vivo at 50 mg/kg (Leishmania donovani [7]; read-out: GI): 84.3%
N#C/C=C/c1ccc2ccccc2n1		100	100	5.41	155	28.6	
CCCCCCCCCCCCCCCCOP(=O)([O-])OCC[N+](C)(C)C [MILTEFOSINE]				6.27	52.7		inhibition in vivo at 30 mg/kg (Leishmania donovani [8]): 96.5%
FC/C=C/c1ccc2ccccc2n1		100	100	5.77	38.6	6.68	solubility [9]: > 1000 µg/mL
OC/C=C/c1ccc2c(F)c(Cl)ccc2n1				4.76	19.5	4.1	
COc1ccc2nc(/C=C/CO)ccc2c1				1.42	45.9	32.4	

Now from value to compound, other results behind:

metabolised at 0.5 h, 1 µM [1] [%]	metabolised at 0.5 h, 1 µM [2] [%]	metabolised at 0.5 h, 1 µM [3] [%]	SMILES	Ratio CC50/IC50 [4]	CC50 at 72 h [5] [µM]	IC50 (Leishmania donovani [6]) [µM]	also measured
99	17	50	CC1CN(c2cc(/C=C/CO)nc3cc(F)c(Cl)cc23)CC(C)O1 (stereo not drawn)	8.97	41.3	4.75	
	8	34	COc1ccc(-c2cc(/C=C/CO)nc3ccc(Cl)cc23)cc1	168.72	37.1	0.22	
88	43	56	OC/C=C/c1cc(N2CCOCC2)c2cc(Cl)ccc2n1	10.65	46.9	4.4	
89	27	27	CN1CCN(c2cc(/C=C/CO)nc3cc(F)c(Cl)cc23)CC1	7.58	44.6	5.88	
	25	83	OC/C=C/c1cc(-c2ccc(F)cc2)c2cc(Cl)ccc2n1	20.71	32.5	1.57	
23	14	30	COc1ccc(-c2cc(/C=C/CO)nc3cc(F)c(Cl)cc23)cc1	22.26	26.8	1.2	growth inhibition (GI) (Leishmania donovani [7]): inactive
	22	99	OCC#Cc1ccc2ccccc2n1	2.45	26.2	10.7	
	96	100	OC/C=C/c1ccc2ccccc2n1	3.17	31.9	10	growth inhibition (GI) (Leishmania donovani [10]): inactive
66	35	45	OC/C=C/c1cc(N2CCOCC2)c2cc(Cl)c(F)cc2n1 [listing 2 of 2 here]	187.5	41.2	0.22	Vd [11]: 7.54 L/kg; clearance [12]: 865 mL/min/kg; half-life [13]: 28.2 min; AUC(0-inf) [14]: 193 ng·h/mL; AUC(0-t) [15]: 193 ng·h/mL; AUC(0-t) [16]: 6.88 ng·h/mL; Cmax [17]: 19.7 ng/mL; Cmax [18]: 2230 ng/mL; Tmax [19]: 15 min; Tmax [20]: 4.8 min; Stability [21]: Unstable; Stability [22]: Stable; inhibition in vivo at 50 mg/kg (Leishmania donovani [23]): 77.2%; inhibition in vivo at 50 mg/kg (Leishmania donovani [10]; MHOM/IN/80/Dd8, ip, route intraperitoneal, read-out: GI): 25.4%; bioavailability [24]: 0.7%
	50	60	OC/C=C/c1ccc2cc(Cl)c(F)cc2n1	5.54	79.6	14.3	
	44	97	NC(=O)/C=C/c1ccc2ccccc2n1	3.74	76.3	20.4	
	76	100	OC/C=C/c1ccc2cc(F)ccc2n1	2.86	51.2	17.9	
86	31	44	COc1cc2nc(/C=C/CO)cc(N3CCOCC3)c2cc1Cl	13.92	51.8	3.72	
94	27	33	OC/C=C/c1cc(Oc2ccc(F)cc2)c2cc(Cl)ccc2n1	18.07	35.4	1.96	
	98	100	CCCc1ccc2ccccc2n1	<1.25	126	> 100	
